Laboratory results published in ChEMBL document CHEMBL2384977, “Synthesis and biological evaluation of novel styryl benzimidazole derivatives as probes for imaging of neurofibrillary tangles in Alzheimer's disease” (Bioorg Med Chem, 2013).

Columns and labels:
[1] = 1-Octanol-PBS buffer partition coefficient, log P of the compound at 0.37 MBq after 2 mins by gamma counting analysis; assay type: physicochemical
Brain [2] = assay: Ratio of drug level in ddY mouse brain at 13.2 to 20.6 kBq, iv measured at 2 mins to drug level in ddY mouse brain at 13.2 to 20.6 kBq, iv measured at 60 mins; assay type: ADME, organism-based; details: in vivo
Outline: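 Tail-vein injection of the 125I tracer (13.2–20.6 kBq, saline with ethanol) into male 5-week-old ddY mice. The ratio is brain uptake (%ID/g) at 2 min divided by brain uptake at 60 min, from groups of 5 animals.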

Homo sapiens = species: Homo sapiens; assay: Selectivity ratio of Kd(app) for amyloid beta (1 to 42) (unknown origin) aggregates to Kd(app) for recombinant human tau (441 amino acid residues) aggregates
Outline: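 Human 441-aa tau, expressed in E. coli, was aggregated at 1 mg/mL (MES pH 6.8, 0.1 mg/mL heparin, 37 °C, 3 days, shaking). Aβ1–42 was aggregated at 0.25 mg/mL (PBS pH 7.4, 37 °C, 42 h). Aggregates were incubated 30 min at room temperature with ligand, and fluorescence read at ex 440 nm, em 510 nm (tau) or 480 nm (Aβ). Apparent Kd came from saturation curves over six independent experiments, and the ratio is Kd(Aβ)/Kd(tau).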

[3] = molecular target: Amyloid-beta precursor protein (Homo sapiens, UniProt P05067); assay: Binding affinity to amyloid beta (1 to 42) (unknown origin) aggregates assessed as apparent dissociation constant after 30 mins by fluorescence spectroscopic analysis; details: read-out: Kd(app)
Outline: (§1)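 Tau: human 441-aa tau expressed in E. coli, aggregated at 1 mg/mL in MES buffer pH 6.8 with 0.1 mg/mL heparin, 37 °C for 3 days with shaking. Abeta1-42 aggregated at 0.25 mg/mL in PBS pH 7.4, 37 °C for 42 h with shaking. Aggregates at final 10 µg/mL were incubated with ligand (final 0.02–10 µM) for 30 min at room temperature. Apparent Kd was taken from fluorescence saturation curves at ex 440 nm, em 510 nm (tau) or em 480 nm (Abeta). Mean ± SEM of six independent experiments.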

[4] = molecular target: Microtubule-associated protein tau (Homo sapiens, UniProt P10636); assay: Binding affinity to recombinant human tau (441 amino acid residues) aggregates expressed in Escherichia coli assessed as apparent dissociation constant after 30 mins by fluorescence spectroscopic analysis; details: read-out: Kd(app); outline: as §1
Intestine [5] = assay: Biodistribution in ddY mouse intestine at 13.2 to 20.6 kBq, iv measured at 60 mins by gamma counting analysis; assay type: ADME, organism-based; details: in vivo, 1 h
Outline: (§2)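 Male ddY mice, 5 weeks old, received the 125I-labelled tracer (13.2–20.6 kBq) intravenously in the tail vein, in 100 µL saline containing ethanol. Animals were sacrificed at 2, 10, 30 and 60 min. Tissue radioactivity is expressed as %ID/g, mean (SD) of 5 animals.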

Spleen [6] = assay: Biodistribution in ddY mouse spleen at 13.2 to 20.6 kBq, iv measured at 60 mins by gamma counting analysis; assay type: ADME, organism-based; details: in vivo, 1 h; outline: as §2
Pancreas [7] = assay: Biodistribution in ddY mouse pancreas at 13.2 to 20.6 kBq, iv measured at 60 mins by gamma counting analysis; assay type: ADME, organism-based; details: in vivo, 1 h; outline: as §2
Heart [8] = assay: Biodistribution in ddY mouse heart at 13.2 to 20.6 kBq, iv measured at 60 mins by gamma counting analysis; assay type: ADME, organism-based; details: in vivo, 1 h; outline: as §2
Lung [9] = assay: Biodistribution in ddY mouse lung at 13.2 to 20.6 kBq, iv measured at 60 mins by gamma counting analysis; assay type: ADME, organism-based; details: in vivo, 1 h; outline: as §2
Stomach [10] = assay: Biodistribution in ddY mouse stomach at 13.2 to 20.6 kBq, iv measured per organ at 60 mins by gamma counting analysis; assay type: ADME, organism-based; details: in vivo, 1 h
Outline: (§3)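 Male ddY mice, 5 weeks old, were injected in the tail vein with the 125I tracer (13.2–20.6 kBq) in 100 µL saline containing ethanol. Sacrifice at 2, 10, 30 and 60 min. Stomach radioactivity is expressed as %ID per whole organ, mean (SD) of 5 animals.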

Brain [11] = assay: Biodistribution in ddY mouse brain at 13.2 to 20.6 kBq, iv measured at 60 mins by gamma counting analysis; assay type: ADME, organism-based; details: in vivo, 1 h; outline: as §2
Blood [12] = assay: Biodistribution in ddY mouse blood at 13.2 to 20.6 kBq, iv measured at 60 mins by gamma counting analysis; assay type: ADME, organism-based; details: in vivo, 1 h; outline: as §2
Liver [13] = assay: Biodistribution in ddY mouse liver at 13.2 to 20.6 kBq, iv measured at 10 mins by gamma counting analysis; assay type: ADME, organism-based; details: in vivo; outline: as §2
Kidney [14] = assay: Biodistribution in ddY mouse kidney at 13.2 to 20.6 kBq, iv measured at 10 mins by gamma counting analysis; assay type: ADME, organism-based; details: in vivo; outline: as §2
Intestine [15] = assay: Biodistribution in ddY mouse intestine at 13.2 to 20.6 kBq, iv measured at 10 mins by gamma counting analysis; assay type: ADME, organism-based; details: in vivo; outline: as §2
Spleen [16] = assay: Biodistribution in ddY mouse spleen at 13.2 to 20.6 kBq, iv measured at 10 mins by gamma counting analysis; assay type: ADME, organism-based; details: in vivo; outline: as §2
Pancreas [17] = assay: Biodistribution in ddY mouse pancreas at 13.2 to 20.6 kBq, iv measured at 10 mins by gamma counting analysis; assay type: ADME, organism-based; details: in vivo; outline: as §2
Heart [18] = assay: Biodistribution in ddY mouse heart at 13.2 to 20.6 kBq, iv measured at 10 mins by gamma counting analysis; assay type: ADME, organism-based; details: in vivo; outline: as §2
Lung [19] = assay: Biodistribution in ddY mouse lung at 13.2 to 20.6 kBq, iv measured at 10 mins by gamma counting analysis; assay type: ADME, organism-based; details: in vivo; outline: as §2
Stomach [20] = assay: Biodistribution in ddY mouse stomach at 13.2 to 20.6 kBq, iv measured per organ at 10 mins by gamma counting analysis; assay type: ADME, organism-based; details: in vivo; outline: as §3
Brain [21] = assay: Biodistribution in ddY mouse brain at 13.2 to 20.6 kBq, iv measured at 10 mins by gamma counting analysis; assay type: ADME, organism-based; details: in vivo; outline: as §2
Blood [22] = assay: Biodistribution in ddY mouse blood at 13.2 to 20.6 kBq, iv measured at 10 mins by gamma counting analysis; assay type: ADME, organism-based; details: in vivo; outline: as §2
Liver [23] = assay: Biodistribution in ddY mouse liver at 13.2 to 20.6 kBq, iv measured at 30 mins by gamma counting analysis; assay type: ADME, organism-based; details: in vivo, 0.5 h; outline: as §2
Kidney [24] = assay: Biodistribution in ddY mouse kidney at 13.2 to 20.6 kBq, iv measured at 30 mins by gamma counting analysis; assay type: ADME, organism-based; details: in vivo, 0.5 h; outline: as §2
Intestine [25] = assay: Biodistribution in ddY mouse intestine at 13.2 to 20.6 kBq, iv measured at 30 mins by gamma counting analysis; assay type: ADME, organism-based; details: in vivo, 0.5 h; outline: as §2
Spleen [26] = assay: Biodistribution in ddY mouse spleen at 13.2 to 20.6 kBq, iv measured at 30 mins by gamma counting analysis; assay type: ADME, organism-based; details: in vivo, 0.5 h; outline: as §2
Pancreas [27] = assay: Biodistribution in ddY mouse pancreas at 13.2 to 20.6 kBq, iv measured at 30 mins by gamma counting analysis; assay type: ADME, organism-based; details: in vivo, 0.5 h; outline: as §2
Heart [28] = assay: Biodistribution in ddY mouse heart at 13.2 to 20.6 kBq, iv measured at 30 mins by gamma counting analysis; assay type: ADME, organism-based; details: in vivo, 0.5 h; outline: as §2
Lung [29] = assay: Biodistribution in ddY mouse lung at 13.2 to 20.6 kBq, iv measured at 30 mins by gamma counting analysis; assay type: ADME, organism-based; details: in vivo, 0.5 h; outline: as §2
Stomach [30] = assay: Biodistribution in ddY mouse stomach at 13.2 to 20.6 kBq, iv measured per organ at 30 mins by gamma counting analysis; assay type: ADME, organism-based; details: in vivo, 0.5 h; outline: as §3
Brain [31] = assay: Biodistribution in ddY mouse brain at 13.2 to 20.6 kBq, iv measured at 30 mins by gamma counting analysis; assay type: ADME, organism-based; details: in vivo, 0.5 h; outline: as §2
Blood [32] = assay: Biodistribution in ddY mouse blood at 13.2 to 20.6 kBq, iv measured at 30 mins by gamma counting analysis; assay type: ADME, organism-based; details: in vivo, 0.5 h; outline: as §2
Liver [33] = assay: Biodistribution in ddY mouse liver at 13.2 to 20.6 kBq, iv measured at 60 mins by gamma counting analysis; assay type: ADME, organism-based; details: in vivo, 1 h; outline: as §2
Kidney [34] = assay: Biodistribution in ddY mouse kidney at 13.2 to 20.6 kBq, iv measured at 60 mins by gamma counting analysis; assay type: ADME, organism-based; details: in vivo, 1 h; outline: as §2
Brain [35] = assay: Biodistribution in ddY mouse brain at 13.2 to 20.6 kBq, iv measured at 2 mins by gamma counting analysis; assay type: ADME, organism-based; details: in vivo; outline: as §2
Stomach [36] = assay: Biodistribution in ddY mouse stomach at 13.2 to 20.6 kBq, iv measured per organ at 2 mins by gamma counting analysis; assay type: ADME, organism-based; details: in vivo; outline: as §3
Heart [37] = assay: Biodistribution in ddY mouse heart at 13.2 to 20.6 kBq, iv measured at 2 mins by gamma counting analysis; assay type: ADME, organism-based; details: in vivo; outline: as §2
Lung [38] = assay: Biodistribution in ddY mouse lung at 13.2 to 20.6 kBq, iv measured at 2 mins by gamma counting analysis; assay type: ADME, organism-based; details: in vivo; outline: as §2
Pancreas [39] = assay: Biodistribution in ddY mouse pancreas at 13.2 to 20.6 kBq, iv measured at 2 mins by gamma counting analysis; assay type: ADME, organism-based; details: in vivo; outline: as §2
Spleen [40] = assay: Biodistribution in ddY mouse spleen at 13.2 to 20.6 kBq, iv measured at 2 mins by gamma counting analysis; assay type: ADME, organism-based; details: in vivo; outline: as §2
Intestine [41] = assay: Biodistribution in ddY mouse intestine at 13.2 to 20.6 kBq, iv measured at 2 mins by gamma counting analysis; assay type: ADME, organism-based; details: in vivo; outline: as §2
Kidney [42] = assay: Biodistribution in ddY mouse kidney at 13.2 to 20.6 kBq, iv measured at 2 mins by gamma counting analysis; assay type: ADME, organism-based; details: in vivo; outline: as §2
Blood [43] = assay: Biodistribution in ddY mouse blood at 13.2 to 20.6 kBq, iv measured at 2 mins by gamma counting analysis; assay type: ADME, organism-based; details: in vivo; outline: as §2
Liver [44] = assay: Biodistribution in ddY mouse liver at 13.2 to 20.6 kBq, iv measured at 2 mins by gamma counting analysis; assay type: ADME, organism-based; details: in vivo; outline: as §2

Sequence of Amyloid-beta precursor protein (P05067 whole entry): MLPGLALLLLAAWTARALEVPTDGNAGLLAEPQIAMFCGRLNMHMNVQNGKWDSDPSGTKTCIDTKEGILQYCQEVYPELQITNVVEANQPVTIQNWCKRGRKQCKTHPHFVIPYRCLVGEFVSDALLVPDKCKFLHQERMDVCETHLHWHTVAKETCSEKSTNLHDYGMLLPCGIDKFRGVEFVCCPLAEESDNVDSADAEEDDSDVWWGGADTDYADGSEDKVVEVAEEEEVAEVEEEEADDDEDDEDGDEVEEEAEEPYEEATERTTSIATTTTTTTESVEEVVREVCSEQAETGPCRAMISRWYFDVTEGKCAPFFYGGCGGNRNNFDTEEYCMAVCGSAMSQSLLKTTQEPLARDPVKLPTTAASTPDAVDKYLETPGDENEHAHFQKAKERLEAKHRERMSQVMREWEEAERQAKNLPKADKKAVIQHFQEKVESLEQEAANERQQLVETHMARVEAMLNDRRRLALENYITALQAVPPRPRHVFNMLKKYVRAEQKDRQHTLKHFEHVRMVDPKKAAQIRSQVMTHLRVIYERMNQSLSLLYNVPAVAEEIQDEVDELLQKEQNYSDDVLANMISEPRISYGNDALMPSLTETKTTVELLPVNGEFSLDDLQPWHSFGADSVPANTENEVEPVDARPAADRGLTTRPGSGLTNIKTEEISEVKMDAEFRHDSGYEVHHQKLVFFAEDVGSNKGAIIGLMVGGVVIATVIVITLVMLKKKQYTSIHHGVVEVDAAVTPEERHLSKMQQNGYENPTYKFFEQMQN
Sequence of Microtubule-associated protein tau (P10636 whole entry): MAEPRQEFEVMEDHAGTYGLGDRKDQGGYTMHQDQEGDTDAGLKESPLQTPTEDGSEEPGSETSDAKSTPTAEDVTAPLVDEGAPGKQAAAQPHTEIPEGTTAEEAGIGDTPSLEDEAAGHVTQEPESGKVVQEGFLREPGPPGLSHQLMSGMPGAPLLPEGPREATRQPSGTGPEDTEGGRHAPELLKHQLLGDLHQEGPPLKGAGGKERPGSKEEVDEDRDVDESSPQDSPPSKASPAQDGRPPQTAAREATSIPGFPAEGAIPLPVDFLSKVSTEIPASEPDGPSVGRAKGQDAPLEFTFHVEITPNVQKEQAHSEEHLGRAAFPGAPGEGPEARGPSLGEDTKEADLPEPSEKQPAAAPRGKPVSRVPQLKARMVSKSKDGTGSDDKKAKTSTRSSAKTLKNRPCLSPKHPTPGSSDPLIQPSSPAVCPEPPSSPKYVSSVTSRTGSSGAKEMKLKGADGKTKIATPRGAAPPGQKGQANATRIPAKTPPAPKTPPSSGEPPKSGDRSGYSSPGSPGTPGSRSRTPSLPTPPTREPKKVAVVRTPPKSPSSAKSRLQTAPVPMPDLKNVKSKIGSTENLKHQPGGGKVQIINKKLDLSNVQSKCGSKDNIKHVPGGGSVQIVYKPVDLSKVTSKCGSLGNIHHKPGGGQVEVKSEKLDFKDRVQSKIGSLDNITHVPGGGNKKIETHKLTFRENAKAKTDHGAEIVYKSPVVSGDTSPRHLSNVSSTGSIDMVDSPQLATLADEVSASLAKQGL

CN(C)c1ccc(/N=N/c2nc3ccc([125I])cc3s2)cc1
logP at 2 min [1]: 3.84 | Ratio (Brain [2]): 0.33

Nc1ccc(/C=C/c2nc3ccc(I)cc3[nH]2)cc1
Selectivity ratio (Homo sapiens): 0.38 | Kd [3]: 0.9 µM | Kd [4]: 2.36 µM

CNc1ccc(/C=C/c2nc3ccc([125I])cc3[nH]2)cc1
Drug uptake (Intestine [5]): 30 % ID/g | Drug uptake (Spleen [6]): 1.74 % ID/g | Drug uptake (Pancreas [7]): 0.51 % ID/g | Drug uptake (Heart [8]): 0.74 % ID/g | Drug uptake (Lung [9]): 1.32 % ID/g | Drug uptake (Stomach [10]): 2.97 %ID | Drug uptake (Brain [11]): 0.14 % ID/g | Drug uptake (Blood [12]): 1.37 % ID/g | Drug uptake (Liver [13]): 23.2 % ID/g | Drug uptake (Kidney [14]): 5.85 % ID/g | Drug uptake (Intestine [15]): 11.5 % ID/g | Drug uptake (Spleen [16]): 4.9 % ID/g | Drug uptake (Pancreas [17]): 2.58 % ID/g | Drug uptake (Heart [18]): 2.8 % ID/g | Drug uptake (Lung [19]): 3.55 % ID/g | Drug uptake (Stomach [20]): 4.88 %ID | Drug uptake (Brain [21]): 1.42 % ID/g | Drug uptake (Blood [22]): 2.76 % ID/g | Drug uptake (Liver [23]): 16 % ID/g | Drug uptake (Kidney [24]): 3.07 % ID/g | Drug uptake (Intestine [25]): 28.4 % ID/g | Drug uptake (Spleen [26]): 3.13 % ID/g | Drug uptake (Pancreas [27]): 0.92 % ID/g | Drug uptake (Heart [28]): 1.28 % ID/g | Drug uptake (Lung [29]): 1.93 % ID/g | Drug uptake (Stomach [30]): 4.65 %ID | Drug uptake (Brain [31]): 0.36 % ID/g | Drug uptake (Blood [32]): 2.19 % ID/g | Drug uptake (Liver [33]): 11 % ID/g | Drug uptake (Kidney [34]): 2.02 % ID/g | logP at 2 min [1]: 2 | Ratio (Brain [2]): 29.4 | Drug uptake (Brain [35]): 4.11 % ID/g | Drug uptake (Stomach [36]): 2.31 %ID | Drug uptake (Heart [37]): 6.68 % ID/g | Drug uptake (Lung [38]): 7.13 % ID/g | Drug uptake (Pancreas [39]): 6.8 % ID/g | Drug uptake (Spleen [40]): 5.19 % ID/g | Drug uptake (Intestine [41]): 4.96 % ID/g | Drug uptake (Kidney [42]): 11.2 % ID/g | Drug uptake (Blood [43]): 3.65 % ID/g | Drug uptake (Liver [44]): 19.9 % ID/g

Nc1ccc(/N=N/c2nc3ccc([125I])cc3s2)cc1
Ratio (Brain [2]): 0.3
